The results in this text go back to ChEMBL document CHEMBL4342493, “Design and Optimization of 3'-(Imidazo[1,2-a]pyrazin-3-yl)-[1,1'-biphenyl]-3-carboxamides as Selective DDR1 Inhibitors” (ACS Med Chem Lett, 2020).

Test [1] has as its target Epithelial discoidin domain-containing receptor 1 (Homo sapiens, UniProt Q08345). The test is described as follows: Binding affinity to wild type human partial length DDR1 (R565 to V876 residues) expressed in bacterial expression system after 1 hr by Kinomescan method. The gist of the method:
(§1)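 KINOMEscan binding; Kd determined for DDR1 and the off-target kinases DDR2, CAMK1D, CLK4 and TTK.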

Test [2] concerns the target T1, Calcium/calmodulin-dependent protein kinase type 1D (Homo sapiens, UniProt Q8IU85). Description: Inhibition of wild-type human partial length CAMK1D (M1 to K299 residues) expressed in bacterial expression system assessed as residual enzyme activity at 200 nM after 1 hr by Kinomescan method relative to control.
Target sequence in this assay (Q8IU85 whole entry, looked up, the tested form may be a part): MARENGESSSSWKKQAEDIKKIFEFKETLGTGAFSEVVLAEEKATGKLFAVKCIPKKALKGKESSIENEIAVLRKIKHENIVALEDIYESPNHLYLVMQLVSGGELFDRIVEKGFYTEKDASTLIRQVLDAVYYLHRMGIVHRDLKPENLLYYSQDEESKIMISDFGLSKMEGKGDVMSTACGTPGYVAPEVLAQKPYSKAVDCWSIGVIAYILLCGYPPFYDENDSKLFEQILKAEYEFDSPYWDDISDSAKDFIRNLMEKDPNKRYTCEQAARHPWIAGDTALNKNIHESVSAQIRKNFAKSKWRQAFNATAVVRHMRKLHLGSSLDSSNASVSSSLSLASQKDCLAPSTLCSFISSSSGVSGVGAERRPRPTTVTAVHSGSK
Test [3] deals with T2, Dual specificity protein kinase TTK (Homo sapiens, UniProt P33981).
T2 sequence (P33981 whole entry): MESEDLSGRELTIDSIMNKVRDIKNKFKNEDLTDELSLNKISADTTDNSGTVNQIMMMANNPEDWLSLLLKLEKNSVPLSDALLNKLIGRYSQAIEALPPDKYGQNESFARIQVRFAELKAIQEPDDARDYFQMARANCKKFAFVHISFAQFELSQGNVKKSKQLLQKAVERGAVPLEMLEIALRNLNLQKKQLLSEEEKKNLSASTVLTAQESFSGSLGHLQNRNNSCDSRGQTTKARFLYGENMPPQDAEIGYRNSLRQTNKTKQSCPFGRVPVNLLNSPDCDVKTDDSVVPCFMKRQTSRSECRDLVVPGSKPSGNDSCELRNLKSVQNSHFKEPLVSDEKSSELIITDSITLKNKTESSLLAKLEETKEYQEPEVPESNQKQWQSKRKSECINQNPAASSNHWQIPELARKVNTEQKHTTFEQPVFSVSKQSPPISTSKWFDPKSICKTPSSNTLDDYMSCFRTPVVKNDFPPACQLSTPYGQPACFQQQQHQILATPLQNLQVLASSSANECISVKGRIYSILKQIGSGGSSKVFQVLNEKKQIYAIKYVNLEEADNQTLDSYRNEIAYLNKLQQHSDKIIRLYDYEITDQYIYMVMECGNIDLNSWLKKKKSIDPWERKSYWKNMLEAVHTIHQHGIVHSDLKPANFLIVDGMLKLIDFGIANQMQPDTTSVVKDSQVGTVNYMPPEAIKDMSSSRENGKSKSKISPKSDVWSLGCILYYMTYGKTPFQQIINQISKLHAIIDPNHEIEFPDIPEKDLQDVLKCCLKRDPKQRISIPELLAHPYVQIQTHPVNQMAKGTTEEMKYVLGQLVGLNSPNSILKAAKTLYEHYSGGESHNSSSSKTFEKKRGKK
The test is described as follows: Binding affinity to wild-type human partial length TTK (N505 to V798 residues) expressed in bacterial expression system after 1 hr by Kinomescan method. In outline:
as §1

For test [4], the system named is NCI-H1299. The test is described as follows: Antiinvasive activity against human H1299 cells at 2.5 uM after 24 hrs by crystal violet staining based transwell assay relative to control. It is filed as functional. Particulars: NCI-H1299, 24 h. In outline: (§2)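 H1299 NSCLC cells; transwell invasion assay over 24 h with compound at 1.25, 2.5 and 5.0 μM; invasion expressed relative to blank control.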

The test system of test [5] is NCI-H1299. The test is described as follows: Antiinvasive activity against human H1299 cells at 5 uM after 24 hrs by crystal violet staining based transwell assay relative to control. Particulars: NCI-H1299, 24 h. It is filed as functional. The gist of the method: as §2
For test [6], the system named is NCI-H1299. Description: Antiproliferative activity against human H1299 cells assessed as reduction in cell viability after 72 hrs by CCK-8 assay. Particulars: NCI-H1299, 72 h. In kind it is functional, cell-based. The gist of the method: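 CCK-8 proliferation assay in H1299 cells; IC50 derived from dose-response; means of three independent experiments.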
Background: Tetrazolium assays rely on reduction of a dye to a coloured formazan, in cell work by metabolically active cells.

Test [7] deals with NCI-H1299. Description: Antiinvasive activity against human H1299 cells after 24 hrs by crystal violet staining based transwell assay. It is filed as functional, cell-based. The gist of the method:
as §2

The target in test [8] is T1, Calcium/calmodulin-dependent protein kinase type 1D. Description: Binding affinity to wild-type human partial length CAMK1D (M1 to K299 residues) expressed in bacterial expression system after 1 hr by Kinomescan method. In outline:
as §1
Target sequence in this assay (Q8IU85 whole entry, the tested form may be a part): as the sequence (Q8IU85 whole entry, looked up, the tested form may be a part) above

The subject of test [9] is NCI-H1299. The test is described as follows: Inhibition of colony formation in human H1299 cells assessed as reduction in number of colonies measured after 10 days by crystal violet staining based assay. It is filed as functional, cell-based. In outline: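 Colony formation in H1299 cells under continuous compound treatment for 10 days; colony number quantified and IC50 derived from dose-response.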

Test [10] deals with Mast/stem cell growth factor receptor Kit (Homo sapiens, UniProt P10721). Description: Inhibition of human recombinant His-tagged c-Kit cytoplasmic domain (544 to 976 residues) expressed in baculovirus expression system using Ser/Thr 6 peptide as substrate after 1 hr in presence of 300 uM ATP by FRET based Z'-LYTE assay.
The target in test [11] is T3, Dual specificity protein kinase TTK (Homo sapiens) (UniProt P33981).
T3 sequence (whole entry): T2 sequence (P33981 whole entry)
Description: Inhibition of wild-type human partial length TTK (N505 to V798 residues) expressed in bacterial expression system assessed as enzyme residual activity at 200 nM after 1 hr by Kinomescan method relative to control.

Test [12] relates to NCI-H1299. Description: Antimigratory activity against human H1299 cells assessed as reduction in wound closure at 2.5 uM after 24 hrs by bright field microscopic based wound healing assay relative to control. In kind it is functional. The conditions noted are these: NCI-H1299, 24 h. In outline:
(§3)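 Wound healing (scratch) migration assay in H1299 cells at 1.25, 2.5 and 5.0 μM; wound closure compared with blank control groups.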

For test [13], the system named is NCI-H1299. The test is described as follows: Antimigratory activity against human H1299 cells assessed as reduction in wound closure at 1.25 uM after 24 hrs by bright field microscopic based wound healing assay relative to control. In kind it is functional. Particulars: NCI-H1299, 24 h. The gist of the method: as §3
Test [14] concerns NCI-H1299. The test is described as follows: Antimigratory activity against human H1299 cells assessed as reduction in wound closure at 5 uM after 24 hrs by bright field microscopic based wound healing assay relative to control. It is filed as functional. Particulars: NCI-H1299, 24 h. The gist of the method:
as §3

Chain of Mast/stem cell growth factor receptor Kit (P10721 whole entry, the tested form may be a part): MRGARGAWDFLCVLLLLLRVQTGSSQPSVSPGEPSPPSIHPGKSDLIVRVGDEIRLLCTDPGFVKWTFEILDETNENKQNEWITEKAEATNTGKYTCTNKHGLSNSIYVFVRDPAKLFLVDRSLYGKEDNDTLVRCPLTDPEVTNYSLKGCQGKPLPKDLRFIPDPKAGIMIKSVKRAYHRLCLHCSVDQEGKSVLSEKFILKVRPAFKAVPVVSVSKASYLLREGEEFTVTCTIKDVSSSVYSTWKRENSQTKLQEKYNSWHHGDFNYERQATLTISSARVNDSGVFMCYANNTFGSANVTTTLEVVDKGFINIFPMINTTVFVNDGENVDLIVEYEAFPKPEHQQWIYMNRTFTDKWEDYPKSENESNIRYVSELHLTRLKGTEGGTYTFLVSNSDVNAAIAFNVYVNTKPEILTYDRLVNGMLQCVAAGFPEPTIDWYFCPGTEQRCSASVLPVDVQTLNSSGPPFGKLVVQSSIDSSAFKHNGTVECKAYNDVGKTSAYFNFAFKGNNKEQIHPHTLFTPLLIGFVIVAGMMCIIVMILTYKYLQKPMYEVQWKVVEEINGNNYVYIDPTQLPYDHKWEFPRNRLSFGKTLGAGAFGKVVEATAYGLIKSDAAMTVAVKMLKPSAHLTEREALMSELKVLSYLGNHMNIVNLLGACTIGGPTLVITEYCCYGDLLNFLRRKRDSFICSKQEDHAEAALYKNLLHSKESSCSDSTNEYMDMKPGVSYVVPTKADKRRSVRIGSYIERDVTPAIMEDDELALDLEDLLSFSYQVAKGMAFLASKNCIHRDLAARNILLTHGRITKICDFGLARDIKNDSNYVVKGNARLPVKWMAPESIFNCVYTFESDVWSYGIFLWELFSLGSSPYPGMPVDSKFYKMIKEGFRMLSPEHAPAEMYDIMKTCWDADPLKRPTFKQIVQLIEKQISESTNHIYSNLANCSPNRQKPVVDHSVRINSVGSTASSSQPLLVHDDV
Chain of Epithelial discoidin domain-containing receptor 1 (Q08345 whole entry, the tested form may be a part): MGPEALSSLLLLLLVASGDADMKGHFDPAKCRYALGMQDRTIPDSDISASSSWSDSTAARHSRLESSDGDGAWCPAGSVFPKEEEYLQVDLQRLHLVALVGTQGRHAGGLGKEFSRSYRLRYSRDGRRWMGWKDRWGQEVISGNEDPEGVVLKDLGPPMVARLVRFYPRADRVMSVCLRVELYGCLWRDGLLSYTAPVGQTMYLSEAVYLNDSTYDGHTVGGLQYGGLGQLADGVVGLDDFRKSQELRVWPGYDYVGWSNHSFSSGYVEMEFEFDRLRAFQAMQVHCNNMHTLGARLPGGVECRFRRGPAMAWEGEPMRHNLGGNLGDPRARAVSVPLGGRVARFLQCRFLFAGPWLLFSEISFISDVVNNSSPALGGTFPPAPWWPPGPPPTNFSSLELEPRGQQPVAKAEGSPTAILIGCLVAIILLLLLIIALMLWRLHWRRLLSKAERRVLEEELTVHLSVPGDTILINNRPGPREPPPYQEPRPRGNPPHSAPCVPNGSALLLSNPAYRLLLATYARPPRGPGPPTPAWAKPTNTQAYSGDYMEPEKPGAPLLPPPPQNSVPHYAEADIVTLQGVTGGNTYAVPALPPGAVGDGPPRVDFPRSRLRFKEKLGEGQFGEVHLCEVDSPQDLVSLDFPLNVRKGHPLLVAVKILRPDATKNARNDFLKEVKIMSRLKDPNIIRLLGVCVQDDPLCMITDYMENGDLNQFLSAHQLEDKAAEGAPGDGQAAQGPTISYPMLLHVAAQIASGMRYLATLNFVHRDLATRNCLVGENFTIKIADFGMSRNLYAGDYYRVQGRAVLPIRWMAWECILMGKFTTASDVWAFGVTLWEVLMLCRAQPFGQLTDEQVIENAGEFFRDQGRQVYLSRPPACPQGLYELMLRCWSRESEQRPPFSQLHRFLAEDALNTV

A word on the Kd: it is a measure of binding affinity in units of concentration. What is called inhibition is how much of the control response was suppressed. The IC50 is the concentration that inhibits the measured activity by half. With `CCc1ccc(C(=O)Nc2cc(F)cc(C(F)(F)F)c2)cc1-c1cc(C)cc(-c2cnc3cnccn23)c1`, the dissociation constant (Kd) in test [1] was 7.8 nM; in test [3], more than 1000 nM; in test [8] it was more than 1000 nM. Besides, the Activity in test [2] came out at 0.9%; in test [11] it was 0%. Also, the inhibition at 2.5 µM in the test with NCI-H1299 [4] worked out at 50%; with NCI-H1299 [12], 60%. For the same molecule, the figures for the inhibition at 5 µM with NCI-H1299 [5] and with NCI-H1299 [14] were 71% and 84%, respectively. The IC50 is 6600 nM with NCI-H1299 [6]; 46 nM in the test on NCI-H1299 [9] (NCI-H1299, 240 h); more than 10000 nM in [10]. Besides, the inhibition result in the test on NCI-H1299 [7] and in the test on NCI-H1299 [9] was “Dose-dependent effect” throughout. In the test on NCI-H1299 [13], the inhibition at 1.25 µM worked out at 40%.
